Screening data as filed in PubChem.
A selection follows.
Apaf-1 act: activators of human Apaf-1 apoptosome | Apaf-1 apoptosome caspase-3 activation, DEVD-Rh110 fluorescence; hits give low values | O14727 | hit rate 0.31% among 330,000 | activity change, negative = activation, % at 20 µM;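 active means activity change at or below -40% at 20 µM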
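Assay system – biochemical Apaf-1 apoptosome reconstitution · Medium – 20 mM HEPES buffer, pH 7.5, containing CHAPS and BSA · Incubation – 30 min preincubation, 50 min reaction, room temperature · Measured by – Caspase-3-released Rh110 fluorescence, 540 nm emission, 480 nm excitation · Read-out – Caspase-3 cleavage activity downstream of Apaf-1 activation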
Rh110 act interf: counter-screen for Apaf-1 activators: fluorescence interference. shares compounds with Apaf-1 act. Rh110 fluorescence interference, quenched caspase reaction, Ex480/Em540. fluorescence interference (activity change), % at 20 µM, hits read low. 980 tested, under 10 active. AID 504616;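 active means mean activity change at or below -40% when tested at 20 µM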
Apaf-1 act conf2: confirmation of human Apaf-1 activators. shares compounds with Apaf-1 act. reconstituted apoptosome caspase-3 activity, DEVD-Rh110 fluorescence; hits give low values. activity change, negative = activation, % at 20 µM. hit rate 5% among 980. AID 504617;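 active means mean activity change at or below -40%, meaning activation of 40% or more, at 20 µM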
Numbers without * were called inactive; nt = not tested or not shown.

SMILES	Apaf-1 act	Rh110 act interf	Apaf-1 act conf2
Cc1nc(C(=O)NNC(=O)Nc2ccccc2)cs1	57	nt	nt
COc1ccc(-c2cc(C)no2)cc1S(=O)(=O)N1CCOc2ccccc21	-425*	9	14
Cc1ccc(-n2nc3ccc(N)cc3n2)cc1	82	nt	nt
COc1ccc([C@@H]2CC=C(C(=O)O)[C@H](c3cccc(Cl)c3)N2S(=O)(=O)c2ccc(Cl)cc2)cc1	-73*	-3	19
CC(C)(C)c1ccc(S(=O)(=O)/N=C2\C=C(NS(=O)(=O)c3ccccc3)C(=O)c3ccccc32)cc1	46	nt	nt
Cc1ccc(C(=O)c2c3ccc(N)cc3nn2CCC(N)=O)cc1	82	nt	nt
Cc1ccc(NC(=O)c2ccc(OC(=O)COc3ccc(Cl)cc3C)cc2)cc1	-486*	-6	8
c1ccc(-c2noc(CN3CCN(c4cnccn4)CC3)n2)cc1	-92*	3	1
CCN(CC)C(=O)[C@H]1CC(CC(=O)NC/C=C(\C)CCC=C(C)C)C(=O)N2CCc3c([nH]c4ccc(OC)cc34)[C@]12C (some centres undefined)	42	nt	nt
O=C1c2ccccc2C(=O)C1c1ccc2ccccc2n1	-334*	6	5
Cc1ccc(NC(=S)Nc2cccc3cnccc23)cc1	96	nt	nt
COCCOC(=O)c1[nH]c2c(c1C)C(=O)C(C(=O)OC)C(C)C2 (centres undefined)	-68*	-3	10
Oc1ccc(C=Nc2cccc3ccccc23)c(O)c1	81	nt	nt
CCCCCCCCCCCCCCCC[n+]1cccc(C(=O)N(CC)CC)c1	74	nt	nt
CCN1C(=NCCc2ccc(Br)cc2)N[C@@H](c2ccccc2)[C@H](C(=O)OC)[C@H]1C	45	nt	nt
O=c1cc(-c2ccc(F)cc2)[nH][nH]1	50	nt	nt
CCCCc1ccc(Nc2nc(CCC)cc(=O)[nH]2)cc1	40	nt	nt
CC(=O)Nc1cc(OC(C)=O)c2nonc2c1OC(C)=O	98	nt	nt
CC(N=Cc1cccc(O)c1O)c1ccccc1 (centres undefined)	71	nt	nt
CCOC(=O)c1cc(C(=O)c2cccs2)n2ccc(C(C)=O)cc12	42	nt	nt
C=CC[C@@H](Cc1ccc(F)cc1)C(=O)OC[C@@H]1CCCN1C(=O)[C@@H](CC=C)CC(=O)N[C@@H](CO)Cc1ccccc1	40	nt	nt
COc1ccc(/C=N/n2c(C)nc3sc(C)c(C)c3c2=O)cc1OC	-145*	15	12
C#CCOCCOCCOCCNc1nc(N2CCN(C(=O)CCCCCCCCCCNC(=O)[C@@H](CCSC)n3cc(CCO)nn3)CC2)nc(N2CCN(C(=O)CCCCCCCCCCNC(=O)[C@H]([C@@H](C)CC)n3cc(CCCCN=C(N)N)nn3)CC2)n1	64	nt	nt
Cc1ccc(NC2=CC(=O)C(=O)c3ccccc32)c(C)c1	87	nt	nt
O=C(NCCc1ccccc1)C1CCCN1C(=O)Nc1ccc(F)cc1 (centres undefined)	-43*	6	12
SMILES	Apaf-1 act	Rh110 act interf	Apaf-1 act conf2
CC(C)[C@H](N)C(=O)OCCOCn1cnc2c(=O)[nH]c(N)nc21	-7	nt	nt
CCCCc1nn2c(N)c(/C=C3\C=Nc4ccccc43)c(=O)nc2s1	-459*	19	30
CCN1CCN(Cc2ccc(NC(=O)c3cc(NC(=O)C4=NN(c5ccccc5)C(=O)C4)cc(OC)c3)cc2C(F)(F)F)CC1	51	nt	nt
Cc1nc2ccc3nc(NC(=O)c4ccc(S(=O)(=O)N5CCOCC5)cc4)sc3c2s1	-80*	-7	-21
Cc1nc2ccc(Cl)cc2c(-c2ccccc2Cl)c1CC(=O)O	-42*	-5	17
COc1cccc(-c2cn3nc4c(nc3n2)CCCC4)c1	53	nt	nt
COc1cccc(NC(=O)c2cc(C(=O)Nc3cccc(OC)c3)n(C)n2)c1	41	nt	nt
CCCCCCCNC(=O)C1(CC2CC(c3cccc(Br)c3)=NO2)CCNCC1 (centres undefined)	46	nt	nt
COc1ccc(/C=C2/C(=O)N(c3ccccc3)N=C2C)cc1Br	87	nt	nt
CCOC(=O)N1CCN(c2cc(NCCC(=O)O)c3c4c(onc24)-c2ccccc2C3=O)CC1	75	nt	nt
CC(OC(=O)c1cc(O)c2ccccc2c1O)C(=O)Nc1ccc(C(N)=O)cc1 (centres undefined)	49	nt	nt
Cc1ccc(-n2ccnc2SCC(=O)O)c(C)c1	-478*	-3	13
Cc1ccc(NS(=O)(=O)c2ccc(NC(=O)C3CCCO3)cc2)cc1 (centres undefined)	-52*	6	12
CC(C)Cc1nnc(NC(=O)C2CSC3(C)CCC(=O)N23)s1 (centres undefined)	-83*	6	13
NC1=NC[C@@H](CC2CCCCC2)N1CCc1cc(C(F)(F)F)cc(C(F)(F)F)c1	79	nt	nt
CCN(CC(=O)Nc1c(F)cccc1F)C(=O)Cc1ccsc1	52	nt	nt
Cc1ccc(C)c2[nH]c(=O)c(C(c3nnnn3Cc3ccco3)N3CCc4ccccc4C3)cc12 (centres undefined)	71	nt	nt
COC(=O)c1c(N)n(-c2ccc(NC(C)=O)cc2)c2nc3ccccc3nc12	49	nt	nt
CS(=O)(=O)N(Cc1ccc(C(=O)NN=C2CCCCCC2)cc1)c1ccccc1	-482*	2	14
O=C(OCc1nc2ccccc2s1)c1ccc([N+](=O)[O-])o1	69	nt	nt
CC1CCN(S(=O)(=O)c2ccc3c4c2CC(=O)N4CC(C)S3)CC1 (centres undefined)	94	nt	nt
CCCOc1cc2c(C#N)c(N3CCCC3)nc(N)c2c(N)n1	98	nt	nt
C#CCOCCOCCOCCNc1nc(N2CCN(C(=O)CCCCCCCCCCNC(=O)[C@H](CO)n3cc(CCCSC)nn3)CC2)nc(N2CCN(C(=O)CCCCCCCCCCNC(=O)[C@H](CCCCN)n3cc(C[C@@H](C)CC)nn3)CC2)n1	68	nt	nt
O=C1C(c2ccccc2)=[N+]([O-])c2ccccc21	85	nt	nt
O=C(c1ccc(F)cc1)[C@@H]1[C@@H](C(=O)c2ccccc2)[C@@]2(C(=O)Nc3ccccc32)[C@H]2c3ccccc3C=CN12	73	nt	nt
SMILES	Apaf-1 act	Rh110 act interf	Apaf-1 act conf2
COc1ccc(Cn2c(SCc3ccccc3C)nc3cc(OC)c(OC)cc3c2=N)cc1	70	nt	nt
CN(Cc1ccc(Cl)c(Cl)c1)C(=O)c1cccc(S(=O)(=O)N2CCN(Cc3ccccc3)CC2)c1	72	nt	nt
C=CCn1c(N)c(C(=O)Nc2ccccc2)c2nc3ccccc3nc21	67	nt	nt
c1ccc(-c2sc3ccccc3c2-c2ccc(OCCN3CCCC3)cc2)cc1	78	nt	nt
CCN(CC)CCOc1ccc(/C(=C(\Cl)c2ccccc2)c2ccccc2)cc1	66	nt	nt
C#CC(CC)(CC)NC(=O)/C=C/C(=O)O	-566*	7	11
COc1ccc(C2=C(CN(C)C)C(c3ccccc3)c3ccccc3O2)cc1 (centres undefined)	12	nt	nt
CCOC(=O)c1cnn(-c2c(Cc3ccccc3)c(C)nc3c(-c4ccccc4)c(C)nn23)c1N	62	nt	nt
Cc1c(/C=N/Nc2nc3ccccc3[nH]2)c2ccccc2n1C	43	nt	nt
COc1ccc(S(=O)(=O)N/N=C\c2ccc3c(c2)OCO3)c(OC)c1	-120*	0	6
